We go through 3 compounds from paper PMC8201661 (Cell chemical biology, 2020).

One data set deals with RPMI 8226. As to conditions: cited from earlier work.
Data set [1] concerns RPMI 8226 cells. In words: Western blot for mono-/poly-Ub and PARP-1. Format: cell-based, human. As to conditions: RPMI 8226 cells treated with various concentrations for 6 h. In a few lines:
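RPMI 8226 cells (1,000,000/well) given a range of test-compound concentrations (1000x DMSO stock) or DMSO for 6 h. Lysis in RIPA with protease inhibitors (5 min, ice), then sonication and clearing at 17000 x g. Protein by BCA. After SDS-PAGE and PVDF wet transfer, membranes blocked in 5% milk/TBST and probed for PARP-1 (1:1,000 in 5% BSA/TBST), mono/poly-ubiquitin and α-tubulin as loading control.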
Background: Immunoblotting shows a protein as a band on a membrane.

Data set [2] deals with 20S proteasome subunits PSMB5, PSMB10, PSMA5, PSMB1, and PSMB2. Nature of the data set: In situ competitive LC-MS/MS pull-down with probe 20. It counts as cell-based, human. As to conditions: RPMI 8226 cells, 100 nM 1 for 6 hours, then 10 μM 20; LFQ, n = 6. In a few lines: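 RPMI 8226 cells grown to confluence, then given fresh medium with 100 nM test compound (1000x DMSO stock) or DMSO for 6 h. Washed cells were sonicated in PBS. Lysate (2.32 mg/mL) got 10 μM alkyne probe, 1 h r.t. CuAAC used 30 μM biotin azide, 1 mM TCEP, 100 μM TBTA and 1 mM CuSO4 (1 h), then streptavidin enrichment and on-bead TCEP/iodoacetamide treatment. Trypsin digest, LC-MS/MS, LFQ ratios; n = 6 (3 biological × 2 technical).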

Data set [3] has as its system RPMI 8226 cells. In words: Cell toxicity, WST-1 assay, RPMI 8226. Format: cell-based. As to conditions: Homo sapiens, RPMI-8226, 48 h, read-out: EC50 cytotoxicity, RPMI 8226. On the technique in general: Formazan colour is commonly taken as a measure of viable cells.
The next data set deals with MM1.R cells. In words: Cell toxicity, WST-1 assay, MM1.R. Format: cell-based. Particulars: Homo sapiens, MM.1R, 48 h, read-out: EC50 cytotoxicity, MM1.R. Summed up:
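MM1.R cells grown in RPMI-1640 with 10% FBS, non-essential amino acids and penicillin/streptomycin at 37 °C, 5% CO2. Cells exposed to a range of test-compound concentrations for 24 h or 48 h. Viability read by WST-1 per manufacturer's protocol as values relative to control, n = 3. EC50 fitted from concentration–response.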

Another data set deals with MM1.R. As to conditions: read-out: Previously reported cytotoxicity, MM1.R; ref Hideshima et al., 2001; cited from earlier work.

Regarding `CC(C)C[C@H](NC(=O)[C@H](CCc1ccccc1)NC(=O)CN1CCOCC1)C(=O)N[C@@H](Cc1ccccc1)C(=O)N[C@@H](CC(C)C)C(=O)[C@@]1(C)CO1` [carfilzomib], in the data set on RPMI 8226, the EC50 was 5 nM.

Take `CC(C)CCCCC/C=C/C=C/C(=O)N[C@H](C(=O)N[C@H]1C[C@@H](O)CCNC(=O)/C=C/[C@H](C)NC1=O)[C@@H](C)O` [Compound 1, (2E,4E)-N-((2S,3R)-3-hydroxy-1-(((5S,8S,10S,E)-10-hydroxy-5-methyl-2,7-dioxo-1,6-diazacyclododec-3-en-8-yl)amino)-1-oxobutan-2-yl)-11-methyldodeca-2,4-dienamide]: in the data set with RPMI 8226 cells [1], the “PARP-1 Western blot (apoptosis marker)” value is on record as “PARP-1 cleavage” and the “Ubiquitinated proteins (mono-/poly-ubiquitin Western blot)” value is listed as “concentration-dependent increase in ubiquitinated proteins”. In addition, in data set [2], the “Competition of 20-enriched PSMB5, PSMB10, PSMA5, PSMB1 and PSMB2” value is above 50%. For the same compound, the EC50 with RPMI 8226 cells [3] turned out to be 31 nM. Moreover, the EC50 in the data set with MM1.R cells came to 23 nM.

As for `CC(C)C[C@H](NC(=O)[C@H](Cc1ccccc1)NC(=O)c1cnccn1)B(O)O` [bortezomib], the EC50 in the data set on MM1.R was 3 nM.
